Test [1] concerns the target T1, Inositol hexakisphosphate kinase 1 (Homo sapiens, UniProt Q92551). In words: Inhibition of IP6K1 (unknown origin) in presence of ATP at Km concentration by Cheng-Prusoff equation analysis. The method in brief: (§1)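 Purified IP6K isoforms run in the ADP-Glo Max kinase assay with 1 mM ATP. Measured IC50 values converted to Ki with the Cheng-Prusoff equation.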
Target sequence in this assay (Q92551 whole entry, canonical isoform): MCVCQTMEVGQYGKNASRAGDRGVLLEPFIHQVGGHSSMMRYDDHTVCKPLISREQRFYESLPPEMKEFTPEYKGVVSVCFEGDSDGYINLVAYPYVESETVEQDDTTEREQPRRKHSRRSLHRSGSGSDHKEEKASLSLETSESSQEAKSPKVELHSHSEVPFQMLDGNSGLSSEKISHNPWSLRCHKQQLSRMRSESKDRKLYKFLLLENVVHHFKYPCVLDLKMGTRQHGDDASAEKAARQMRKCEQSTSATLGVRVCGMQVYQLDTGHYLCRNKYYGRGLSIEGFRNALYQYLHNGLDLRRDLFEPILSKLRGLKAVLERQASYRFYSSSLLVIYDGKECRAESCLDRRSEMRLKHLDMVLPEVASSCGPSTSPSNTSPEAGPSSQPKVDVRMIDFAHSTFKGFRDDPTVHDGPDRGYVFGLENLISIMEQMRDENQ
Test [2] is filed under the species Homo sapiens. Kind of test: Inhibition of recombinant full-length human AURKA I31F mutant assessed as residual activity at 10 uM using LRRASLG as substrate incubated for 40 mins in presence of [gamma-33P]ATP at Km concentration by radiometric assay relative to control.
In test [3] the target is Rho-associated protein kinase 1 (Homo sapiens) (UniProt Q13464). Kind of test: Inhibition of recombinant human ROCK1 (17 to 535 residues) assessed as residual activity at 10 uM using KEAKEKRQEQIAKR as substrate incubated for 40 mins in presence of [gamma-33P]ATP at Km concentration by radiometric assay relative to control.
Test [4] has as its system Glycogen synthase kinase-3 beta (Homo sapiens), P49841 [UNDEFINED MUTATION]. Kind of test: Inhibition of human recombinant GSK3beta H350L mutant (2 to end residues) assessed as residual activity at 10 uM using YRRAAVPPSPSLSR as substrate incubated for 40 mins in presence of [gamma-33P]ATP at Km concentration by radiometric assay relative to control.
Test [5] addresses Tyrosine-protein kinase Fyn (Homo sapiens) (UniProt P06241). In words: Inhibition of human full length recombinant FYN assessed as residual activity at 10 uM using KVEKIGEGTYGVV as substrate incubated for 40 mins in presence of [gamma-33P]ATP at Km concentration by radiometric assay relative to control.
Test [6] deals with Inositol hexakisphosphate kinase 2 (Homo sapiens, UniProt Q9UHH9). Kind of test: Inhibition of IP6K2 (unknown origin) in presence of ATP at Km concentration by Cheng-Prusoff equation analysis. In short, it runs like this:
as §1

Test [7] has as its target Inositol hexakisphosphate kinase 3 (Homo sapiens, UniProt Q96PC2). In words: Inhibition of IP6K3 (unknown origin) incubated for 120 mins using IP6 as substrate in presence of ATP by ADP-Glo reagent based luminescence assay. The method in brief: (§2)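 Luminescent ADP-Glo Max format adapted for IP6K, with purified enzyme and ATP at 1 mM, which is consumed as the kinase reaction proceeds. IC50 taken from the resulting inhibition data.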
(ADP-Glo first removes unused ATP, then detects ADP through luciferase.)

The target of test [8] is T1, Inositol hexakisphosphate kinase 1. Kind of test: Binding affinity to IP6K1 (unknown origin) assessed as change in melting temperature at 11.1 uM by SYPRO orange dye based assay.
Test [9] concerns Eukaryotic elongation factor 2 kinase (Homo sapiens), O00418 [H23R]. In words: Inhibition of recombinant human eEF2K H23R mutant (2 to end residues) assessed as residual activity at 10 uM using RKKFGESEKTKTK as substrate incubated for 40 mins in presence of [gamma-33P]ATP at Km concentration by radiometric assay relative to control.
Chain of Eukaryotic elongation factor 2 kinase (Homo sapiens), O00418 [H23R] (O00418 whole entry H23R): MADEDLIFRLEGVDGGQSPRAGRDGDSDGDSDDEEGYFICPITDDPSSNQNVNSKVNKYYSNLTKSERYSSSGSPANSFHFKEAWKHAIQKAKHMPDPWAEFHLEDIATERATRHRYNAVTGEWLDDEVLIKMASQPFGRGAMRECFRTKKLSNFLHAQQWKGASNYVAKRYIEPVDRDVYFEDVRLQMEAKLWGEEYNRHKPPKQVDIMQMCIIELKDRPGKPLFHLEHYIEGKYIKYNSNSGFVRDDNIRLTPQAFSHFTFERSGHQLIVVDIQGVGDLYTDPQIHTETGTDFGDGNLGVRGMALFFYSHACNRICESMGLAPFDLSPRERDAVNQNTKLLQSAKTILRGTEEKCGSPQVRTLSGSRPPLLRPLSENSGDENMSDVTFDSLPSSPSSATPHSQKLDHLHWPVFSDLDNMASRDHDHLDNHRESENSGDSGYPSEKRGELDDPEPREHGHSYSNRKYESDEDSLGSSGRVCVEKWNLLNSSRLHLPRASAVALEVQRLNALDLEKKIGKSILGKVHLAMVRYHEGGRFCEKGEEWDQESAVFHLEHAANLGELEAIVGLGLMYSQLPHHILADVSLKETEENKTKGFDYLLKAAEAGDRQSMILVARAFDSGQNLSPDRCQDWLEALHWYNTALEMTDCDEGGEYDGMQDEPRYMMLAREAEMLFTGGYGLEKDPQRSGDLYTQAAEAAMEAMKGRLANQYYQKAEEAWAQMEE
The target in test [10] is T1, Inositol hexakisphosphate kinase 1. Kind of test: Inhibition of IP6K1 (unknown origin) incubated for 30 mins using IP6 as substrate in presence of ATP by ADP-Glo reagent based luminescence assay. The following applies: read-out: IC50. The method in brief: as §2
Target sequence in this assay (Q92551 whole entry, canonical isoform): as the sequence (Q92551 whole entry, canonical isoform) above
Test [11] deals with Protein kinase C theta type (Homo sapiens) (UniProt Q04759). In words: Inhibition of recombinant full length human PKCtheta assessed as residual activity at 10 uM using histone H1 as substrate incubated for 40 mins in presence of [gamma-33P]ATP at Km concentration by radiometric assay relative to control.
Chain of Protein kinase C theta type (Homo sapiens) (Q04759 whole entry, looked up): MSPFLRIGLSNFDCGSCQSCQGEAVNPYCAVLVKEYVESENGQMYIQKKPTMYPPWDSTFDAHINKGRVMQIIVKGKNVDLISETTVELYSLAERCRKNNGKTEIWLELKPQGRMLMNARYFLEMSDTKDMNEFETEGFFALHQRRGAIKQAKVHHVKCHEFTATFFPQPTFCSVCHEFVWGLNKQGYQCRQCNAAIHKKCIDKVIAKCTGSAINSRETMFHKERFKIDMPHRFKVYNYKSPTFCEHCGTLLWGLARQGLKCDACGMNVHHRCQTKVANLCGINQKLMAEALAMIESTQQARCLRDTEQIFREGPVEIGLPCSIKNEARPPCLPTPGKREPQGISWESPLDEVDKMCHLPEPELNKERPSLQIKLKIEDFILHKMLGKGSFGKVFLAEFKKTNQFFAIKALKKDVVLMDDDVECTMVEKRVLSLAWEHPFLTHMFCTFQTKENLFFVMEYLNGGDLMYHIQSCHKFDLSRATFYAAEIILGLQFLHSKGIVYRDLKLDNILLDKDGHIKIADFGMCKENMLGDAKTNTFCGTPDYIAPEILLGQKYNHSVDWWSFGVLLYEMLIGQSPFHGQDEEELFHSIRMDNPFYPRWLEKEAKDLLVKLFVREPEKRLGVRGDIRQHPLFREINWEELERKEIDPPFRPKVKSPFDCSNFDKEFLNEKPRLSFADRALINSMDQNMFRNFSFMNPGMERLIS
Test [12] has as its target Inhibitor of nuclear factor kappa-B kinase subunit alpha (Homo sapiens) (UniProt O15111). In words: Inhibition of human full length recombinant IKKalpha assessed as residual activity at 10 uM using peptide as substrate incubated for 40 mins in presence of [gamma-33P]ATP at Km concentration by radiometric assay relative to control.
Test [13] has as its target Serine/threonine-protein kinase pim-1 (Homo sapiens) (UniProt P11309). In words: Inhibition of recombinant full length human PIM1 assessed as residual activity at 10 uM using KKRNRTLTV as substrate incubated for 40 mins in presence of [gamma-33P]ATP at Km concentration by radiometric assay relative to control.
Test [14] deals with Serine/threonine-protein kinase mTOR (Homo sapiens) (UniProt P42345). In words: Inhibition of full length recombinant human mTOR assessed as residual activity at 10 uM incubated for 40 mins in presence of [gamma-33P]ATP at Km concentration by radiometric assay relative to control.
Test [15] addresses Serine/threonine-protein kinase 17A (Homo sapiens) (UniProt Q9UEE5). In words: Inhibition of human full length recombinant DRAK1 assessed as residual activity at 10 uM using KKLNRTLSFAEPG as substrate incubated for 40 mins in presence of [gamma-33P]ATP at Km concentration by radiometric assay relative to control.
Test [16] deals with Casein kinase II subunit alpha' (Homo sapiens) (UniProt P19784). In words: Inhibition of recombinant full length human CK2alpha2 assessed as residual activity at 10 uM using RRRDDDSDDD as substrate incubated for 40 mins in presence of [gamma-33P]ATP at Km concentration by radiometric assay relative to control.
Test [17] has as its target cGMP-dependent protein kinase 1 (Homo sapiens) (UniProt Q13976). In words: Inhibition of recombinant full length human PKG1alpha assessed as residual activity at 10 uM using RRRLSFAEPG as substrate incubated for 40 mins in presence of [gamma-33P]ATP at Km concentration by radiometric assay relative to control.
The target of test [18] is Serine/threonine-protein kinase Chk1 (Homo sapiens) (UniProt O14757). In words: Inhibition of human full length recombinant CHK1 assessed as residual activity at 10 uM using KKKVSRSGLYRSP as substrate incubated for 40 mins in presence of [gamma-33P]ATP at Km concentration by radiometric assay relative to control.
For test [19], the species on record is Homo sapiens. In words: Inhibition of recombinant human PAK2 L150F/P225T/A339 deletion/V383I mutant (3 to end residues) assessed as residual activity at 10 uM using KEAKEKRQEQIAKR as substrate incubated for 40 mins in presence of [gamma-33P]ATP at Km concentration by radiometric assay relative to control.
Test [20] has as its system RAF proto-oncogene serine/threonine-protein kinase (Homo sapiens), P04049 [Y340D,Y341D]. In words: Inhibition of recombinant human c-RAF Y340D/Y341D double mutant (360 to end residues) assessed as residual activity at 10 uM using inactive MEK1 as substrate incubated for 40 mins in presence of [gamma-33P]ATP at Km concentration by radiometric assay relative to control.

In test [21] the target is Serine/threonine-protein kinase PLK3 (Homo sapiens) (UniProt Q9H4B4). In words: Inhibition of recombinant human Plk3 (19 to 301 residues) assessed as residual activity at 10 uM using casein as substrate incubated for 40 mins in presence of [gamma-33P]ATP at Km concentration by radiometric assay relative to control.
Chain of Serine/threonine-protein kinase PLK3 (Homo sapiens) (Q9H4B4 whole entry, looked up, the tested form may be a part): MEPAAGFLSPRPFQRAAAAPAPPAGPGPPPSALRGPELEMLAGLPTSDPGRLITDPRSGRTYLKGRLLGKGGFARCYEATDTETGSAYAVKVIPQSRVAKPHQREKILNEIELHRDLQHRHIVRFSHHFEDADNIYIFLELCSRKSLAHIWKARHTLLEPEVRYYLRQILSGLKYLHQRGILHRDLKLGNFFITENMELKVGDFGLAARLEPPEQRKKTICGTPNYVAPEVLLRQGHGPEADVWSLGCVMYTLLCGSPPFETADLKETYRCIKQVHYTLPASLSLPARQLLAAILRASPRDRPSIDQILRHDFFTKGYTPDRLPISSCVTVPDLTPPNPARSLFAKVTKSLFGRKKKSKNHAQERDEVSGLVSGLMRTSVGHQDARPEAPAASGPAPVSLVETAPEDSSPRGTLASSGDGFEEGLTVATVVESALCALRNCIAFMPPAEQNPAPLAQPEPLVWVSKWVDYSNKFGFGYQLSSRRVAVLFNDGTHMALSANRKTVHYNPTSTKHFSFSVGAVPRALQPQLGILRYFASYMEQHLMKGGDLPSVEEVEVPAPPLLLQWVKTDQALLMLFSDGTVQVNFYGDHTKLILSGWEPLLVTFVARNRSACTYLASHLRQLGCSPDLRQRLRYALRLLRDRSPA

Chain of Inhibitor of nuclear factor kappa-B kinase subunit alpha (Homo sapiens) (O15111 whole entry): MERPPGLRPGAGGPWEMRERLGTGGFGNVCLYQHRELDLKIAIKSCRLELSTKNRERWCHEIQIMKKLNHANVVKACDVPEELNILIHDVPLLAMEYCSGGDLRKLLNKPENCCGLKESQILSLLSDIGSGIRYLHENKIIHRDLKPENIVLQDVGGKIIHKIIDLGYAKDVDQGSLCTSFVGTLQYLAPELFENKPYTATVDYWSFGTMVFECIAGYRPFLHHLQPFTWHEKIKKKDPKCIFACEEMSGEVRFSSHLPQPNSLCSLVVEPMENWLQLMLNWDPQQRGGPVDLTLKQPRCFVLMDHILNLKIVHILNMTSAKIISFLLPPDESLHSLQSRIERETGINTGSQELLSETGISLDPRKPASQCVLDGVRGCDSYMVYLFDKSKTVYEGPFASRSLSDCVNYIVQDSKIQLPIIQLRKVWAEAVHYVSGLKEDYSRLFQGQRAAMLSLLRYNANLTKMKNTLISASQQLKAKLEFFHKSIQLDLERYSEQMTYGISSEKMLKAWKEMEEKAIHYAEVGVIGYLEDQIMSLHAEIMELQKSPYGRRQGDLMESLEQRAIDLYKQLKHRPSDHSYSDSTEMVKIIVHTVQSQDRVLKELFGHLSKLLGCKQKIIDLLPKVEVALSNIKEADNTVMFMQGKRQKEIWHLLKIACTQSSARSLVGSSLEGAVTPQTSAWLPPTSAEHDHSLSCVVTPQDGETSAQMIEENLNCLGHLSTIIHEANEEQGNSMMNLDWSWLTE
Chain of Serine/threonine-protein kinase 17A (Homo sapiens) (Q9UEE5 whole entry): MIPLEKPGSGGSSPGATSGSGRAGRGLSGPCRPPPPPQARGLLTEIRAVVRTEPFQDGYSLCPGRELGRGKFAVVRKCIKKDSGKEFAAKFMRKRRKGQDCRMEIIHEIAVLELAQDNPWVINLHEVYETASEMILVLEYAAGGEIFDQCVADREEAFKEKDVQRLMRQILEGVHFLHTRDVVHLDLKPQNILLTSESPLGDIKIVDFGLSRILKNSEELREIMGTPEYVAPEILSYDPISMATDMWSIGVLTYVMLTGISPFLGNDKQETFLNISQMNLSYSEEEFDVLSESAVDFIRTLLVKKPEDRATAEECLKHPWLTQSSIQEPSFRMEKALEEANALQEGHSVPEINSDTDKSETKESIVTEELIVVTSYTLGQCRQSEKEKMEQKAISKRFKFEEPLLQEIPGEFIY
Chain of Inositol hexakisphosphate kinase 3 (Q96PC2 whole entry): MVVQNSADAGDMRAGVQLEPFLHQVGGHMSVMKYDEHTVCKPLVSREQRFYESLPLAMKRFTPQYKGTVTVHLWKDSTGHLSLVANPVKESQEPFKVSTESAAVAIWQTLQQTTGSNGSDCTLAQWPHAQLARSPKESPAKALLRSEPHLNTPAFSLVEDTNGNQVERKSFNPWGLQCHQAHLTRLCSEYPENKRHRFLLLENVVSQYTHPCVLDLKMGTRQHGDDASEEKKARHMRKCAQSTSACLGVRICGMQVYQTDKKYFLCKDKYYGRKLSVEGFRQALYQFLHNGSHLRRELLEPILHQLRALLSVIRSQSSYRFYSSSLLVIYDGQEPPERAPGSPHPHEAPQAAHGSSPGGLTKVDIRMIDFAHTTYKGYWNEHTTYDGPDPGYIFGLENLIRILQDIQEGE
Chain of Glycogen synthase kinase-3 beta (Homo sapiens), P49841 [UNDEFINED MUTATION] (P49841 whole entry, looked up, stated change not applied): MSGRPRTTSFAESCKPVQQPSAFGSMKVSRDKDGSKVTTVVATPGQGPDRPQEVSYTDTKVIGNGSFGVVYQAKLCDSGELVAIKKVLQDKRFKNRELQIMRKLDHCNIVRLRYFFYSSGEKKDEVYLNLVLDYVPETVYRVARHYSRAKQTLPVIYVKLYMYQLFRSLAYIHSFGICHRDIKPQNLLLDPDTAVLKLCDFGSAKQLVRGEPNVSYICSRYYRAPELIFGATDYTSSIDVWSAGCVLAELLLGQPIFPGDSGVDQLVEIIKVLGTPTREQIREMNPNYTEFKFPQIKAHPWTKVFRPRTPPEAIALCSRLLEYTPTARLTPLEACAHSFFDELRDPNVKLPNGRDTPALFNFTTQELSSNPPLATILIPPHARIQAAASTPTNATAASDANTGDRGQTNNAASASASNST
Chain of Serine/threonine-protein kinase pim-1 (Homo sapiens) (P11309 whole entry, looked up): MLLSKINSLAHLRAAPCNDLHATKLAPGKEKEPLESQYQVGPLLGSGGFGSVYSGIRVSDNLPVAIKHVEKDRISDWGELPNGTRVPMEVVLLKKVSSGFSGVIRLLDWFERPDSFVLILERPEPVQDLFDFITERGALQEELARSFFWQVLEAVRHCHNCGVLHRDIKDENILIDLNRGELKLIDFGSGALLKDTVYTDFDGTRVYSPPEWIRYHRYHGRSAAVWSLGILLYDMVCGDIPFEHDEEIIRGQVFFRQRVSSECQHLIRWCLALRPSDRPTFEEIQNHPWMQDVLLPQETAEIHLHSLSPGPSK

For orientation: Ki means a dissociation constant, usually derived from enzyme kinetics or from competition with a known ligand. By IC50 is commonly meant the point on the concentration scale where inhibition reaches its midpoint. One may read the ΔTm as the shift of the melting midpoint relative to a reference. As for `COc1ccc2c(CCNc3nc(NCc4ccc(=O)[nH]c4)c4nc[nH]c4n3)c[nH]c2c1`, the Ki turned out to be 200 nM in test [1] and 4880 nM in test [6]. In addition, the Activity in the test listed under Homo sapiens [2] is 46%; in [3] it was 91%; in test [4], 63%; in [5], 84%; in test [9] it was 46%; in [11], 87%. Also, the Activity in test [12] amounted to 109%; in [13] it was 82%; in [14], 85%; in test [15], 69%; in test [16], 100%; in [17], 97%. Also, the Activity is 91% in test [18], 98% in the test listed under Homo sapiens [19], -3% in test [20] and 109% in test [21]. The IC50 in test [7] came out at 15000 nM; in [10], 750 nM. Also, the ΔTm in [8] came out at 5.5 °C.

The values are drawn from ChEMBL document CHEMBL4396947, “Synthesis and characterization of novel isoform-selective IP6K1 inhibitors” (Bioorg Med Chem Lett, 2019).
